Source: PubChem BioAssay
Most compounds without a hit are left out; they make up all but 2.6% or so of the library.
FGF22 binding = shifts melting point of recombinant human FGF22; activity (Tm shift, normalised), % at 9.99 µM; Q9HCT0; 340,000 tested, 1.5% active; recombinant FGF22 thermal shift, SYPRO orange fluorescence; percent of sucrose octasulfate shift, DMSO zero;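 active = mean Tm shift, scaled 0 neutral to 100 positive control, at about 1.3% or above, every replicate too, limit read from the data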
SIRT5 block = sirtuin-5 (human) deacylase inhibition; Q9NXA8; Purified SirT5, succinyl-peptide AMC, trypsin-coupled fluorescence; inhibition, % at 15 µM; 330,000 tested, 1.1% active; AID 652115; in the data active = inhibition above about 15%
NSD2 HMT inh = inhibitors of human histone methyltransferase NSD2; O96028; NSD2 peptide methylation, AlphaScreen, 120 min; inhibition, % at 12.5 µM; 310,000 tested, 0.54% active; AID 743445; in the data active = inhibition above about 50%
CASP6 VEID inh = caspase-6 (human) enzyme inhibition. inhibition, % at 12.5 µM. purified caspase-6, Z-VEID-R110 cleavage fluorescence. 350,000 tested, 0.53% active. AID 686996;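 active = mean inhibition across replicates at least about 35%, with every replicate also reaching that limit, limit read from the data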;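 also: 0% = median of neutral control wells and 100% = no fluorescence left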
UCH37 inh = blocks the human deubiquitinase UCH37 | 330,000 tested, 0.33% active | purified proteasome/UCH37, Ub-AMC cleavage fluorescence | Q9Y5K5 | inhibition, % (test concentration not listed);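 active = mean inhibition over replicate wells above about 20%, limit read from the data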;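 also: 0% = compound-free wells with enzyme and 100% = wells lacking proteasome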
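Material: Human UCH37 enzyme supplied as purified proteasome complex | Schedule: 30 min compound-proteasome preincubation then 25 min substrate reaction, room temperature | Detection: AMC fluorescence from Ub-AMC cleavage, excitation 355 nm, emission 460 nm | Benchmarks: Wells without proteasome as full block, compound-free enzyme plus substrate as uninhibited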
Active calls of the source: *; · = no result shown.

SMILES	FGF22 binding	SIRT5 block	NSD2 HMT inh	CASP6 VEID inh	UCH37 inh
CCOc1ccccc1NC(=O)C(NCC1(N2CCCCC2)CCCCC1)c1ccccc1 (configuration not stated)	44*	-8	0	1	4
CO[C@@H]1CN(C)C(=O)c2cc(NC(=O)c3cc(C)on3)ccc2OC[C@H](C)NC[C@H]1C	0	1	·	·	·
COc1ccc(-c2[nH]ncc2CN2CCC(OCc3cccnc3)CC2)c(F)c1	0	-1	0	-7	-2
CO[C@@H]1CN(C)C(=O)c2cc(NS(=O)(=O)Cc3ccccc3)ccc2OC[C@@H](C)N(Cc2cccnc2)C[C@H]1C	0	5	·	-3	·
Cc1ccc(-c2ccc([C@H]3[C@@H](CO)N4CCCCN(S(=O)(=O)c5ccccc5C)C[C@H]34)cc2)cc1	0	10	·	-2	·
COc1ccc2c([N+](=O)[O-])c(Cl)[nH]c2c1	0	-1	·	63*	-7
COc1ccccc1NC(=S)N1CCN(c2ccccc2F)CC1	0	-3	4	0	0
NC(=S)NN=C1CCC2(CCCCC2)CC1	0	25*	2	0	3
O=C(N/C(=C/c1ccccc1)C(=O)N1CCOCC1)c1ccc([N+](=O)[O-])cc1	0	14	-35	1	4
C[C@@H]1CN([C@@H](C)CO)C(=O)c2cc(NS(=O)(=O)c3ccc(F)cc3)ccc2O[C@@H](C)CCCCO[C@@H]1CN(C)S(=O)(=O)c1ccccc1	0	8	·	-2	·
C[C@@H]1CN([C@H](C)CO)C(=O)Cc2cc(NC(=O)CCCN(C)C)ccc2O[C@@H]1CN(C)Cc1ccc(-c2ccccc2)cc1	0	99*	·	3	·
CC(=O)N1CCc2c(sc(NC(=O)c3ccc([N+](=O)[O-])o3)c2C#N)C1	0	3	·	38*	19
O=C(CCC(=O)OCc1ccc(Br)cc1)Nc1ccccc1	0	35*	-1	2	-1
COc1ccc2c3c(n(C)c2c1)[C@H](CO)N(CC1CC1)CC31CCN(C(=O)CN(C)C)CC1	0	-5	·	-60	·
C[C@@H]1CN([C@H](C)CO)C(=O)c2cc(NC(=O)Nc3cccc4ccccc34)ccc2O[C@H]1CN(C)S(=O)(=O)c1ccc(F)cc1	0	8	·	2	·
O=c1c(-c2c(O)cc(O)c3c(=O)cc(-c4ccc(O)cc4)oc23)c(-c2ccc(O)cc2)oc2cc(O)cc(O)c12	0	12	·	83*	10
Cc1cc(=O)oc(C)c1C(=O)OCC(=O)c1ccc2ccccc2c1	·	·	-1	·	-10
O=C(Nc1cc(C(F)(F)F)ccc1N1CCCCC1)C1=COCCO1	1.9*	·	-3	1	·
CCOC(=O)c1cc(-c2ccc(/C=C3/C(=O)N(c4ccc(C(=O)O)cc4)N=C3C)o2)ccc1Cl	0	-1	10	4	·
CCOC(=O)NC(=O)CSc1nnc(C2CC2)n1Cc1ccco1	43*	-2	0	·	5
COc1ccc(C(=O)Nc2cc(C(=O)O)cc(C(=O)O)c2)cc1Cl	·	-3	3	82*	5
CCCCNc1nc(N)ncc1[N+](=O)[O-]	0	30*	2	-1	·
CCN(CC)C(=O)c1sc(NC(=O)c2c(OC)cccc2OC)c(C#N)c1C	0	-1	7	2	29*
C[C@H](CO)N1C[C@H](C)[C@H](CN(C)CC2CCCCC2)Oc2ccc(NS(=O)(=O)c3ccc(F)cc3)cc2CC1=O	0	10	·	2	0
C[C@H](CO)N1C[C@H](C)[C@@H](CN(C)Cc2ccc(C(=O)O)cc2)OCCCC[C@H](C)Oc2ccc(NS(C)(=O)=O)cc2C1=O	0	-1	·	0	·
SMILES	FGF22 binding	SIRT5 block	NSD2 HMT inh	CASP6 VEID inh	UCH37 inh
O=S(=O)(CCN1CCCCC1)CCS(=O)(=O)CCN1CCCCC1	44*	·	1	-3	6
CCNc1nc(-c2cc(C)n(Cc3ccco3)c2C)cs1	0	-4	4	51*	-1
O=C(COC(=O)/C=C/c1cccs1)Nc1cccc(S(=O)(=O)N2CCCC2)c1	0	15*	0	-1	2
Fc1ccc(CNC2CCN(Cc3ccccc3)CC2)cc1	0	21*	-1	-18	2
COc1cccc(C2=NN(C(=O)c3ccco3)C(O)(C(F)(F)F)C2)c1 (configuration not stated)	0	-1	2	0	3
O=C(Cn1c2c(c(=O)n3ncnc13)CCC2)NN=Cc1cccs1	·	·	·	·	4
C=CCn1c(=O)/c(=C\c2ccccn2)s/c1=C(/C#N)C(=O)NCC1CCCO1 (configuration not stated)	43*	-3	-2	3	·
C[C@H]1CN([C@@H](C)CO)C(=O)c2c(c3ccccc3n2C)-c2ccccc2CO[C@@H]1CN(C)Cc1ccccc1	·	5	·	7	·
CCCNC(=O)[C@H]1[C@H](CO)[C@H]2Cn3c(ccc(C4=CCCC4)c3=O)[C@H]2N1CCC(F)(F)F	0	-5	·	-2	·
O=C(CCn1cnc2ccccc21)N/N=C/c1ccccc1O	0	-5	·	-4	·
CON(C)C(=O)CC(CNC(=O)OC(C)(C)C)c1ccc(Cl)cc1 (configuration not stated)	0	21*	·	-1	3
O=C(Cn1cnc2ccccc21)Nc1cccc([N+](=O)[O-])c1	0	-3	-4	-2	·
C[C@H](CCC(=O)OCc1cn(CC(=O)c2ccc(O)cc2)nn1)C1CC[C@H]2[C@@H]3CC[C@@H]4C[C@H](O)CC[C@]4(C)[C@H]3C[C@H](O)[C@]12C (some centres not stated)	1	33*	·	·	·
C[C@@H]1CN([C@H](C)CO)S(=O)(=O)c2ccc(-c3cccc(C(=O)N(C)C)c3)cc2O[C@H]1CN(C)C	0	-1	·	-1	·
COc1ccc(-c2noc3c2-c2nc(C(C)C)sc2CC3)cc1	·	·	·	·	1
CCN1C(=O)S/C(=C/c2ccc(Oc3ccc([N+](=O)[O-])cn3)c(OC)c2)C1=O	43*	-1	6	7	7
N/C(=N\OC(=O)c1ccc(=O)n(Cc2ccccc2)c1)c1ccccn1	43*	0	-1	0	1
C[C@@H]1CN([C@H](C)CO)C(=O)Cc2cc(NS(=O)(=O)c3ccc(F)cc3)ccc2O[C@@H]1CN(C)Cc1ccc(C(F)(F)F)cc1	-1	23*	·	1	·
Cn1ccnc1SC(C(=O)O)c1ccccc1 (configuration not stated)	0	102*	0	-1	2
C[C@@H]1CCCCO[C@@H](CN(C)Cc2ccc(Cl)c(Cl)c2)[C@@H](C)CN([C@H](C)CO)C(=O)c2cc(NS(=O)(=O)c3cccs3)ccc2O1	-1	11	·	-2	·
CCOC1=C/C(=C/c2c(N)n3nc(CC(=O)N4CCCCC4)sc3nc2=O)C=CC1=O	0	32*	7	5	16
O=C1CC(N2CCC(c3nc4ccccc4[nH]3)CC2)C(=O)N1c1ccccc1F (configuration not stated)	0	18*	-2	-1	·
COc1ccc(C)cc1-n1nnnc1SCC(O)=C(C#N)c1nc2ccccc2[nH]1	·	·	·	·	3
Cc1cc(C)cc(NC(=O)CSc2ccc(-c3cccs3)nn2)c1	0	22*	-6	-3	·
O=C(NCC[C@@H]1CC[C@H](NC(=O)C2CC2)[C@H](CO)O1)c1cc(Cl)cc(Cl)c1	0	38*	·	-1	·
C/C=C/c1ccc2c(c1)O[C@H](CN(C)C(=O)C1CCOCC1)[C@H](C)CN([C@@H](C)CO)S2(=O)=O	0	-5	·	1	·
NC(=O)C(=O)NN=Cc1c2ccccc2cc2ccccc12	·	·	·	·	-2
